# Efflux pump mplx: inhibitors of Candida antifungal efflux pumps expressed in yeast | S. cerevisiae Candida pump triplex, Nile Red efflux | inhibition, % at 10 µM | 330,000 compounds, 0.44% hits | AID 485275;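 active = plate passing quality check with inhibition over a set limit, or well fluorescence over plate mean plus 4 SD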;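 also: Nile Red retained in pooled yeast measured as flow cytometry median fluorescence; 0% = buffer negative control and 100% = Enniatin B positive control; higher means more Nile Red kept so more efflux inhibition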
# HGIII-sPLA2 inh: Inhibits HGIII-sPLA2 liposome hydrolysis, primary screen | QFRET BODIPY PC-A2 liposome hydrolysis, fluorescence | inhibition, % at 12.2 µM | 370,000 compounds, 0.56% hits | AID 743126;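 active = inhibition above mean plus 3 SD of compounds lying within the high and low control bounds, cut at about 19% in these data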;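 also: 0% = median of test compound wells and 100% = no enzyme DMSO wells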
# Target sequence (Q9NZ20 whole entry, looked up): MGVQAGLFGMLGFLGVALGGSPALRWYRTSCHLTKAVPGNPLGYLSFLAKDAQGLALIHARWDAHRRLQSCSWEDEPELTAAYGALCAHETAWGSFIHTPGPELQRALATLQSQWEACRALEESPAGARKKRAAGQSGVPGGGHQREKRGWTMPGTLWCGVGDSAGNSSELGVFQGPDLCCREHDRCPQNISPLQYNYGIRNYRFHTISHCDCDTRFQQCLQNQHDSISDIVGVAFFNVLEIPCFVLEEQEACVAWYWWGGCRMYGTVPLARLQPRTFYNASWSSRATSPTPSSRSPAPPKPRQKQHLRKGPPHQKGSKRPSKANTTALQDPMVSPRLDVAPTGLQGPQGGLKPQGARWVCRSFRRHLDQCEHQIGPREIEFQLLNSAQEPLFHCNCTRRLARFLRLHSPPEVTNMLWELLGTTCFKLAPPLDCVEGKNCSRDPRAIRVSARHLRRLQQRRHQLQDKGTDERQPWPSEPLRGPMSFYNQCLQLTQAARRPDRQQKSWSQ
# MT1-MMP act inh: inhibitors of human MT1-MMP activation; HT1080 RFP-PRO-GFP cells, GFP/RFP ratio fluorescence, overnight; percent of plate control window, DMSO zero; GFP/RFP ratio change, % at 20 µM; 360,000 compounds, 0.061% hits; AID 651647;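 active = GFP/RFP ratio change of at least 30% with cell ATP level not reduced by more than half and red fluorescence within 50% of control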
#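 Assay system: HT1080 cells carrying an RFP-PRO-GFP reporter | Dosing: Single dose of 20 µM compound, 1% DMSO final | Incubation: Cells overnight before dosing, compound overnight, 37 °C, 5% CO2 | Evaluation: GFP/RFP fluorescence ratio | Control set: DMSO and RFP-L50D-GFP cell wells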
# TAG inh: triacylglycerol accumulation inhibition. 230,000 compounds, 0.66% hits. inhibition, % at 12.5 µM. AID 651582. H9c2 cells, Nile Red lipid (TAG) fluorescence; cells loaded with 200 µM oleic acid;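 active = pattern-corrected inhibition of lipid staining of at least 50% with the nuclear-stain viability signal not falling by more than 50%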;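 also: 0% = DMSO wells and 100% = triacsin C control wells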
# Cmpd fluor yeast: flagged as fluorescent in efflux inhibitor counter-screen; shares compounds with Efflux pump mplx; S. cerevisiae AD/pABC3, compound fluorescence, flow cytometry; fluorescence ratio to DMSO, % at 10 µM; 1,700 compounds, 4% hits; AID 588517;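 active = fluorescence ratio to DMSO above its plate's cutoff, the plate mean ratio plus 5 SD, cut at about 210% in these data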;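 also: unstained yeast with no Nile Red so the signal is compound autofluorescence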
# CaMdr1 efflux inh: blocks the Candida albicans Mdr1 efflux pump in yeast. inhibition, % at 10 µM. S. cerevisiae AD/CaMDR1, Nile Red efflux, flow cytometry. shares compounds with Efflux pump mplx. 1,700 compounds, 1% hits. AID 588518; in the data active = inhibition above about 26%;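 also: 0% = DMSO vehicle and 100% = reference inhibitor; higher means more Nile Red retained so more efflux inhibition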
# Cdr2 pump inh: inhibitors of Candida albicans Cdr2 efflux pump; shares compounds with Efflux pump mplx; S. cerevisiae AD/CaCDR2, Nile Red retention, flow cytometry; Nile Red retention ratio vs DMSO, % at 10 µM; 1,700 compounds, 4% hits; AID 588520; in the data active = Nile Red retention ratio vs DMSO above about 190%;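 also: higher ratio means more blocking of Cdr2 efflux of the dye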
# Cdr1 pump inh: inhibitors of Candida albicans Cdr1 efflux pump | 1,700 compounds, 1% hits | shares compounds with Efflux pump mplx | inhibition, % at 10 µM | S. cerevisiae AD/CaCDR1, Nile Red efflux, flow cytometry;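 active = inhibition above the screen-wide mean plus twice its standard deviation, cut at about 32% in these data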
# Numbers without * were called inactive; i = inactive; . = not tested or not shown; + = active, no number. The list is not random: actives were taken first. Their share in the collection is about 1.3%.
SMILES,Efflux pump mplx,HGIII-sPLA2 inh,MT1-MMP act inh,TAG inh,Cmpd fluor yeast,CaMdr1 efflux inh,Cdr2 pump inh,Cdr1 pump inh
CCN1CCN(C2=CC3=CC(=C(C#N)C#N)CCC3CC2)CC1 (configuration not stated),.,.,-97,-295,140,1,203*,0
Cc1cc(C)nc(N/C(=N\S(=O)(=O)Cc2ccccc2)Nc2ccccc2Br)n1,13*,2,-6,.,108,0,106,0
Cc1ccc(CSc2nnc(CCNC(=O)OC(C)(C)C)o2)cc1,0.8*,2,-2,2,99,0,95,0
Cn1c(N)c(C(=O)COC(=O)c2ccc(Br)o2)c(=O)n(C)c1=O,0,2,-2,.,.,.,.,.
CC(=O)Nc1ccc(Nc2ccc3c4c(cc(=O)n3C)-c3ccccc3C(=O)c24)cc1,0,8,11,46,.,.,.,.
Cc1c(-c2ccccc2)c(-c2ccc(OCCN(C)C)cc2)n2ccccc12,.,-7,-7,13,.,.,.,.
Cc1ccc(-c2c[n+](Cc3ccc(Cl)c(Cl)c3)c3n2CCC3)cc1,18*,11,-30,.,79,0,87,0
O=c1/c(=C/c2ccco2)sc2nc(-c3ccccc3Br)nn12,0,0,8,-13,99,0,99,0
O=C(O)CCN1C(=O)/C(=C/c2ccc(-c3nc4ccccc4s3)o2)SC1=S,1.9*,2,-4,.,137,0,+,0
C#CCOCCOCCOCCNc1nc(N2CCN(C(=O)CCCCCCCCCCNC(=O)[C@H]([C@@H](C)CC)n3cc(CCCCN=C(N)N)nn3)CC2)nc(N2CCN(C(=O)CCCCCCCCCCNC(=O)[C@H](CCCCN)n3cc(C[C@@H](C)CC)nn3)CC2)n1,85*,.,.,.,.,.,.,.
COc1ccc(-c2nc3ccccc3c(=O)n2CCOc2cc(C)ccc2C)cc1,0.7*,0,-6,.,102,0,112,0
O=C(NNc1cc(N2CCCC2)nc(N2CCCC2)n1)c1ccc([N+](=O)[O-])cc1,0.7*,13,1,6,116,1,116,0
CCCCc1c(C)nc2c(OC)cccc2c1SCCC(=O)O,0,-1,1,-7,.,.,.,.
CCOC(=O)C1CCCCN1S(=O)(=O)c1ccc2c(c1)CC(C)N2C(=O)C1CCC1 (configuration not stated),0,-3,2,.,103,0,96,0
COc1ccccc1NC(=O)NCCCCc1ccccc1,0,0,1,-17,.,.,.,.
CC[n+]1c(/C=C/C=C/N(C(C)=O)c2ccccc2)sc2cc(OC)ccc21,3.5*,-2,.,.,346*,2,123,1
CC(C)Cn1c(SCC(=O)c2ccc(Cl)s2)nnc1-c1ccco1,1.1*,-57,-2,.,100,0,107,0
Cc1ccccc1OCc1occc1C(=O)Nc1cccc(-n2cnnn2)c1,0,-19,-3,.,.,.,.,.
Cc1c2cc(O)c(=O)cc-2oc2cc(O)c(O)cc12,1.0*,6,-194,.,.,.,.,.
CCN=c1scc(-c2ccco2)n1/N=C/c1ccc(O)cc1,0,4,-6,-19,.,.,.,.
N#C/C(=C/c1ccncc1)c1nc2ccccc2s1,0,-16,-92,.,103,0,102,0
CSC(=NC#N)N1CCN(c2ccc([N+](=O)[O-])cc2)CC1,0,0,8,-10,.,.,.,.
CCN(CC(=O)NCc1ccc(Cl)cc1)C(=O)c1oc2ccccc2c1C,0,-10,1,.,.,.,.,.
CC(=O)N1CCN(C(=O)c2cc(S(=O)(=O)N3CCN(c4ccccc4)CC3)ccc2Cl)CC1,.,-6,1,7,.,.,.,.
